Experimental data taken from ChEMBL document CHEMBL3272173, “Synthesis and biological activity of peptide antagonists of luliberin (luteinizing hormone-releasing hormone)” (J Med Chem, 1979).
“And” between values parts separate entries of the source, which are not always exact repeats. Equal values may be shown once. Numbered stars: 1 amine (or outer) side, 2 acyl side, 3 side chain; on linkers, the order of the positions; unused ones are H or OH. Peptide text beside a SMILES is read from it. * marks the point of attachment. NHcHex = C1CCC(N*)CC1; CO = O=C([*:1])[*:2]

Experiments:
[1] = molecular target: T1, Gonadotropin-releasing hormone receptor (Rattus norvegicus) (UniProt P30969); assay: In vitro antagonist activity at GNRHR in CD rat anterior pituitary gland assessed as inhibition of LH-RH-stimulated LH release at compound to LH-RH molar ratio of 200 after 4 hrs by radioimmunoassay; details: concentration not given here
T1 sequence (whole entry): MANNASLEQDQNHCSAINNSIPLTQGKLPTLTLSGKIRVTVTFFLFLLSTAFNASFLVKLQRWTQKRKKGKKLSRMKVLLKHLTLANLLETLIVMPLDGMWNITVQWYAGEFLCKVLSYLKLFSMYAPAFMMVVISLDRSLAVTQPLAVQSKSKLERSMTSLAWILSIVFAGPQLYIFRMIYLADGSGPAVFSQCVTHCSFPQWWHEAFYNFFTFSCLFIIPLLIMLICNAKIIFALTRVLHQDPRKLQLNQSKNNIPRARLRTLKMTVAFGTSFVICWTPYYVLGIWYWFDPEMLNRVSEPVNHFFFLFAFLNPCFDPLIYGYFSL
Procedure, shortened: (§1)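 Anterior pituitaries from diestrus CD rats (200-250 g) were dissociated enzymatically (collagenase, hyaluronidase, then Viokase). Cells were cultured 4 days at 1.67 × 10^5 cells/mL in DME with 10% horse serum and 2.5% fetal calf serum, then washed serum-free. Duplicate cultures received LH-RH (2-5 × 10^-10 M) with a single analogue concentration in serum-free DME for 4 h at 37 °C. LH in the medium was measured by RIA and reported as % inhibition of LH-RH-stimulated release.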

Rattus norvegicus [2] = assay: Antiovulatory activity in CD rat assessed as blockade of ovulation at 1 mg, sc administered as six doses at 1200, 1230, 1300, 1350, 1400 and 1450 hrs during proestrus stage measured during estrus stage by dissecting microscopic analysis; assay type: functional
Procedure, shortened: (§2)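 Cycling Charles River CD rats were given six subcutaneous injections of analogue in 0.1 mL propylene glycol on the afternoon of proestrus, and controls received vehicle alone. Rats were killed the next morning (estrus). Ovulating animals were scored and ova in the oviducts were counted under a dissecting microscope.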

Rattus norvegicus [3] = assay: Antiovulatory activity in sc dosed CD rat assessed as blockade of ovulation administered as six doses at 1200, 1230, 1300, 1350, 1400 and 1450 hrs during proestrus stage measured during estrus stage by dissecting microscopic analysis; assay type: functional; procedure, shortened: as §2
[4] = molecular target: T1, Gonadotropin-releasing hormone receptor (Rattus norvegicus); assay: In vitro antagonist activity at GNRHR in CD rat anterior pituitary gland assessed as inhibition of LH-RH-stimulated LH release at compound to LH-RH molar ratio of 1000 after 4 hrs by radioimmunoassay; details: concentration not given here; procedure, shortened: as §1
[5] = molecular target: T1, Gonadotropin-releasing hormone receptor (Rattus norvegicus); assay: In vitro antagonist activity at GNRHR in CD rat anterior pituitary gland assessed as ratio of molar concentration of compound to LH-RH for inhibition of LH-RH-stimulated LH release after 4 hrs by radioimmunoassay
Procedure, shortened: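 Monolayers were cultured 4 days from dissociated anterior pituitary cells of diestrus CD rats. They were exposed in duplicate to LH-RH (2-5 × 10^-10 M) plus multiple analogue concentrations in serum-free DME for 4 h at 37 °C. LH in the medium was measured by radioimmunoassay. The ED50 molar ratio is the analogue:LH-RH molar ratio giving 50% inhibition of LH-RH-stimulated LH release.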

SMILES | inhibition [1] | inhibition [4] | ED50 [5] | inhibition (INH) (Rattus norvegicus [2]) | ED50 (Rattus norvegicus [3])
CC(=O)O.CC(C)C[C@H](NC(=O)[C@@H](Cc1ccccc1)NC(=O)[C@H](Cc1ccc(O)cc1)NC(=O)[C@H](CO)NC(=O)[C@H](Cc1c[nH]c2ccccc12)NC(=O)[C@H](CCC(N)=O)NC(=O)OCc1ccccc1)C(=O)N[C@@H](CCCNC(=N)N)C(=O)N1CCC[C@H]1C(=O)NCC(N)=O | – | – | – | 20% | >3 mg
CC(C)C[C@H](NC(=O)CNC(=O)[C@H](Cc1ccc(O)cc1)NC(=O)[C@H](CO)NC(=O)[C@H](Cc1c[nH]c2ccccc12)NC(=O)Cc1ccccc1)C(=O)N[C@@H](CCCNC(=N)N)C(=O)N1CCC[C@H]1C(=O)NCC(N)=O (HELM PEPTIDE1{[O=C(Cc1ccccc1)[*:2]].W.S.Y.G.L.R.P.G.[am]}$$$$V2.0) | – | 51% | – | – | –
CCNC(=O)[C@@H]1CCCN1C(=O)[C@H](CCCNC(=N)N)NC(=O)[C@H](CC(C)C)NC(=O)[C@H](NC(=O)[C@H](Cc1ccc(O)cc1)NC(=O)[C@H](CO)NC(=O)[C@H](Cc1c[nH]c2ccccc12)NC(=O)[C@H](CCC(N)=O)NC(=O)OCc1ccccc1)[C@@H](O)c1ccccc1.Cl | – | – | – | 100% | 0.4 mg
CC(C)C[C@H](NC(=O)CNC(=O)[C@H](Cc1ccc(O)cc1)NC(=O)[C@H](CO)NC(=O)[C@H](Cc1c[nH]c2ccccc12)NC(=O)[C@H](CCC(N)=O)NC=O)C(=O)N[C@@H](CCCNC(=N)N)C(=O)N1CCC[C@H]1C(=O)NCC(N)=O (HELM PEPTIDE1{[O=C[*:2]].Q.W.S.Y.G.L.R.P.G.[am]}$$$$V2.0) | – | 0% | – | – | –
CC(C)C[C@H](NC(=O)CNC(=O)[C@H](Cc1ccc(O)cc1)NC(=O)[C@H](CO)NC(=O)[C@H](Cc1c[nH]c2ccccc12)NC(=O)[C@H](CCC(N)=O)NC(=O)OC(C)(C)C)C(=O)N[C@@H](CCCNC(=N)N)C(=O)N1CCC[C@H]1C(=O)NCC(N)=O (HELM PEPTIDE1{[CC(C)(C)OC(=O)[*:2]].Q.W.S.Y.G.L.R.P.G.[am]}$$$$V2.0) | – | 15% | – | – | –
CC(C)C[C@H](NC(=O)CNC(=O)[C@H](Cc1ccc(O)cc1)NC(=O)[C@H](CO)NC(=O)[C@H](Cc1c[nH]c2ccccc12)NC(=O)NC1CCCCC1)C(=O)N[C@@H](CCCNC(=N)N)C(=O)N1CCC[C@H]1C(=O)NCC(N)=O ({NHcHex-CO}-WSYGLRPG-NH2) | – | 19% | – | – | –
CCNC(=O)CNC(=O)[C@@H]1CCCN1C(=O)[C@H](CCCNC(=N)N)NC(=O)[C@H](CC(C)C)NC(=O)CNC(=O)[C@H](Cc1ccc(O)cc1)NC(=O)[C@H](CO)NC(=O)[C@H](Cc1c[nH]c2ccccc12)NC(=O)[C@H](CCC(N)=O)NC(=O)OCc1ccccc1 (HELM PEPTIDE1{[O=C(OCc1ccccc1)[*:2]].Q.W.S.Y.G.L.R.P.G.[CCN[*:1]]}$$$$V2.0) | – | 40% | – | – | –
CC(C)C[C@H](NC(=O)CNC(=O)[C@H](Cc1ccc(O)cc1)NC(=O)[C@H](CO)NC(=O)[C@H](Cc1c[nH]c2ccccc12)NC(=O)[C@@H](NC(=O)OCc1ccccc1)C(C)C)C(=O)N[C@@H](CCCNC(=N)N)C(=O)N1CCC[C@H]1C(=O)NCC(N)=O (HELM PEPTIDE1{[O=C(OCc1ccccc1)[*:2]].V.W.S.Y.G.L.R.P.G.[am]}$$$$V2.0) | – | 48% | – | – | –
CC(C)C[C@H](NC(=O)CNC(=O)[C@H](Cc1ccc(O)cc1)NC(=O)[C@H](CO)NC(=O)[C@H](Cc1c[nH]c2ccccc12)NC(=O)[C@H](CC(N)=O)NC(=O)OCc1ccccc1)C(=O)N[C@@H](CCCNC(=N)N)C(=O)N1CCC[C@H]1C(=O)NCC(N)=O (HELM PEPTIDE1{[O=C(OCc1ccccc1)[*:2]].N.W.S.Y.G.L.R.P.G.[am]}$$$$V2.0) | – | 35% | – | – | –
CC(C)C[C@H](NC(=O)[C@@H](Cc1ccccc1)NC(=O)[C@H](Cc1ccc(O)cc1)NC(=O)[C@H](CO)NC(=O)[C@H](Cc1c[nH]c2ccccc12)NC(=O)[C@H](CCC(N)=O)NC(=O)OCc1ccccc1)C(=O)N[C@@H](CCCNC(=N)N)C(=O)N1CCC[C@H]1C(=O)NCC(N)=O.Cl | – | – | – | – | >1 mg

Now from value to compound, other results behind:

inhibition [1] | inhibition [4] | ED50 [5] | SMILES | inhibition (INH) (Rattus norvegicus [2]) | ED50 (Rattus norvegicus [3])
75% | – | – | CC(=O)O.CCNC(=O)[C@@H]1CCCN1C(=O)[C@H](CCCNC(=N)N)NC(=O)[C@H](CC(C)C)NC(=O)[C@@H](Cc1ccc(OC)cc1)NC(=O)[C@H](Cc1ccc(O)cc1)NC(=O)[C@H](CO)NC(=O)[C@H](Cc1c[nH]c2ccccc12)NC(=O)[C@H](COCc1ccccc1)NS(C)(=O)=O | 0% | >1 mg
– | 81% | – | CCNC(=O)[C@@H]1CCCN1C(=O)[C@H](CCCNC(=N)N)NC(=O)[C@H](CC(C)C)NC(=O)CNC(=O)[C@H](Cc1ccc(O)cc1)NC(=O)[C@H](CO)NC(=O)[C@H](Cc1c[nH]c2ccccc12)NC(=O)[C@H](CC(C)C)NC(=O)OCc1ccccc1.Cl | 20% | >1 mg
68% | – | – | CC(C)C[C@H](NC(=O)[C@@H](CO)NC(=O)[C@H](Cc1ccc(O)cc1)NC(=O)[C@H](CO)NC(=O)[C@H](Cc1c[nH]c2ccccc12)NC(=O)[C@H](COCc1ccccc1)NC(=O)OC(C)(C)C)C(=O)N[C@@H](CCCNC(=N)N)C(=O)N1CCC[C@H]1C(=O)NCC(N)=O.Cl | 0% | >1 mg
83% and 93% | – | 22 molar ratio | CC(C)C[C@H](NC(=O)[C@@H](Cc1ccccc1)NC(=O)[C@H](Cc1ccc(O)cc1)NC(=O)[C@H](CO)NC(=O)[C@H](Cc1c[nH]c2ccccc12)NC(=O)[C@H](CCC(N)=O)NC(=O)OCc1ccccc1)C(=O)N[C@@H](CCCNC(=N)N)C(=O)N1CCC[C@H]1C(=O)NCC(N)=O | – | –
– | 70% | – | CC[C@H](C)[C@H](NC(=O)OCc1ccccc1)C(=O)N[C@@H](Cc1c[nH]c2ccccc12)C(=O)N[C@@H](CO)C(=O)N[C@@H](Cc1ccc(O)cc1)C(=O)NCC(=O)N[C@@H](CC(C)C)C(=O)N[C@@H](CCCNC(=N)N)C(=O)N1CCC[C@H]1C(=O)NCC(N)=O.Cl (HELM PEPTIDE1{[O=C(OCc1ccccc1)[*:2]].I.W.S.Y.G.L.R.P.G.[am]}$$$$V2.0) | 20% | >1 mg
83% | – | – | CC(C)C[C@H](NC(=O)[C@@H](Cc1ccc(O)cc1)NC(=O)[C@H](Cc1ccc(O)cc1)NC(=O)[C@H](CO)NC(=O)[C@H](Cc1c[nH]c2ccccc12)NC(=O)[C@@H](Cc1ccccc1)NC(=O)OCc1ccccc1)C(=O)N[C@@H](CCCNC(=N)N)C(=O)N1CCC[C@H]1C(=O)NCC(N)=O.Cl | 0% | >1 mg
– | 100% | – | CCNC(=O)[C@@H]1CCCN1C(=O)[C@H](CCCNC(=N)N)NC(=O)[C@H](CC(C)C)NC(=O)[C@@H](C)NC(=O)[C@H](Cc1ccc(O)cc1)NC(=O)[C@H](CO)NC(=O)[C@H](Cc1c[nH]c2ccccc12)NC(=O)[C@H](CCC(N)=O)NC(=O)OCc1ccccc1.Cl | 20% | >3 mg
– | 16% | – | CC(C)C[C@H](NC(=O)CNC(=O)[C@H](Cc1ccc(O)cc1)NC(=O)[C@H](CO)NC(=O)[C@H](Cc1c[nH]c2ccccc12)NC(=O)[C@H](Cc1ccc(O)cc1)NC(=O)OCc1ccccc1)C(=O)N[C@@H](CCCNC(=N)N)C(=O)N1CCC[C@H]1C(=O)NCC(N)=O (HELM PEPTIDE1{[O=C(OCc1ccccc1)[*:2]].Y.W.S.Y.G.L.R.P.G.[am]}$$$$V2.0) | – | –
– | 95% | 750 molar ratio | CC(C)C[C@H](NC(=O)CNC(=O)[C@H](Cc1ccc(O)cc1)NC(=O)[C@H](CO)NC(=O)[C@H](Cc1c[nH]c2ccccc12)NC(=O)[C@H](CC(C)C)NC(=O)OCc1ccccc1)C(=O)N[C@@H](CCCNC(=N)N)C(=O)N1CCC[C@H]1C(=O)NCC(N)=O.Cl (HELM PEPTIDE1{[O=C(OCc1ccccc1)[*:2]].L.W.S.Y.G.L.R.P.G.[am]}$$$$V2.0) | 40% | >3 mg
50% | – | – | CC(=O)O.CCNC(=O)[C@@H]1CCCN1C(=O)[C@H](CCCNC(=N)N)NC(=O)[C@H](CC(C)C)NC(=O)[C@@H](CO)NC(=O)[C@H](Cc1ccc(O)cc1)NC(=O)[C@H](CO)NC(=O)[C@H](Cc1c[nH]c2ccccc12)NC(=O)[C@H](CCC(N)=O)NC(=O)OCc1ccccc1 | 0% | >1 mg
87% | – | 8 molar ratio | CC(C)C[C@H](NC(=O)[C@@H](Cc1c[nH]c2ccccc12)NC(=O)[C@H](Cc1ccc(O)cc1)NC(=O)[C@H](CO)NC(=O)[C@H](Cc1c[nH]c2ccccc12)NC(=O)[C@H](CCC(N)=O)NC(=O)OCc1ccccc1)C(=O)N[C@@H](CCCNC(=N)N)C(=O)N1CCC[C@H]1C(=O)NCC(N)=O.Cl | 0% | >1 mg
